# HDAC3 inhib = inhibitors of human histone deacetylase 3. O15379. 320,000 tested, 0.15% active. inhibition, % at 8.3 µM. recombinant HDAC3, fluorogenic peptide/trypsin coupled, fluorescence; in the data active = inhibition above about 26%, passing the limit was not always enough; inconclusive = no clear call, values can overlap the other calls
# Target sequence (O15379 whole entry, looked up): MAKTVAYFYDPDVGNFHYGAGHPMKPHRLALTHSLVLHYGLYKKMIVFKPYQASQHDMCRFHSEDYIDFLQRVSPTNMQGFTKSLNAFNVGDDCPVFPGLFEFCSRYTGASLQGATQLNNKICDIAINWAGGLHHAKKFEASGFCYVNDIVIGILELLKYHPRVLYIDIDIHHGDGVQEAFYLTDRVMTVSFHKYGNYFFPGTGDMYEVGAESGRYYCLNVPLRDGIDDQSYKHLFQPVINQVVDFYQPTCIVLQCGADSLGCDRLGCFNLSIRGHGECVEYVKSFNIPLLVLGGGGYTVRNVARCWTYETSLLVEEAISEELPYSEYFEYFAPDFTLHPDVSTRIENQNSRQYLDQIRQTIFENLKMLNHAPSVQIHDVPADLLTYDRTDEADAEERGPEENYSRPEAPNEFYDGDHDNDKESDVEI
# IDE act = IDE (human) activation, cell-based | HEK cells, FAbeta-B cleavage, fluorescence polarization; 0% vehicle, 100% cell-free pure enzyme wells | P14735 | 340,000 tested, 0.073% active | activation, % at 5.96 µM;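 active = activation above the mean of all tested compounds plus 3 SD, set per screening campaign, cut at about 17% in these data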
# IDE inh = inhibits human insulin-degrading enzyme in HEK cells; P14735; FAbetaB cleavage, fluorescence polarization; inhibition, % at 5.59 µM; 320,000 tested, 0.41% active; AID 434962;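 active = percent inhibition above the average of all tested compounds plus 3 SD, set per screening campaign, cut at about 16% in these data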;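 also: IDE supplied by intact live HEK cells; FP after avidin binding of uncleaved biotin substrate so inhibition keeps polarization high; 0% = DMSO wells and 100% = 60 µM reference IDE inhibitor Ii1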
# CR mimetic SO = lowers age-related superoxide in aged yeast cells. superoxide response (% of plate mean), % at 10 µM. 330,000 tested, 0.18% active. S. cerevisiae aged cells, superoxide DHE fluorescence; hits give low values;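 active = superoxide response under a set limit, about three screen SD below normal, cut at about 65% in these data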;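 also: yeast aged for seven days with compound at 30 °C before DHE staining; 100% = average MFI of all compound-treated wells on the plate with controls excluded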
# Tb MetRS inh = blocks T. brucei methionyl-tRNA synthetase activity; purified T. brucei MetRS, ATP depletion, Kinase-Glo luminescence; inhibition, % at 11.9 µM; 360,000 tested, 0.4% active;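 active = inhibition above a per-plate cutoff of the control wells' mean inhibition plus 3 SD, cut at about 5.5% in these data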;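 also: 0% = DMSO wells median and 100% = median of wells with control inhibitor compound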
#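 Material: parasite MetRS enzyme / Replication: singlicate, one well per compound / Signal: luminescence of leftover ATP / Schedule: 2 h aminoacylation at 25 °C after 15 min preincubation / Medium: HEPES-MgCl2-KCl buffer plus DTT, spermine, BSA, pyrophosphatase / Doses: 11.9 µM single point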
# Efflux pump mplx = antifungal efflux pump inhibition, Nile Red retention; inhibition, % at 10 µM; 330,000 tested, 0.44% active; S. cerevisiae Candida pump triplex;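 active = plate passing quality check with inhibition over a set limit, or well fluorescence over plate mean plus 4 SD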;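 also: Nile Red retained in pooled yeast measured as flow cytometry median fluorescence; 0% = buffer negative control and 100% = Enniatin B positive control; higher means more Nile Red kept so more efflux inhibition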
# CR mimetic CP = confirmation of caloric restriction mimetics inhibiting yeast age-related superoxide; superoxide response (% of plate), % at 10 µM; S. cerevisiae aging, superoxide DHE fluorescence; hits give low values; shares compounds with CR mimetic SO; 850 tested, 1% active;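 active = superoxide signal below 65% of the plate average of sample wells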;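 also: cells aged with compound for 7 days at 30 degrees C before staining; 100% equals mean DHE fluorescence of all compound wells on the plate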
# DHE fluor count = DHE fluorescence interference, counter-screen artifact | shares compounds with CR mimetic SO | S. cerevisiae BY4741, flow cytometry; hits give low values | fluorescence response, % at 10 µM | 850 tested, under 10 active | AID 435000;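 active = fluorescence response below 15%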;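 also: percent of the mean fluorescence averaged over all compound wells on the plate; lower means stronger quenching of DHE signal or ROS scavenging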
# An asterisk follows results filed as active; u = inconclusive; x = no result given. An excerpt weighted towards active compounds, which were near 1.4% of everything screened.
SMILES,HDAC3 inhib,IDE act,IDE inh,CR mimetic SO,Tb MetRS inh,Efflux pump mplx,CR mimetic CP,DHE fluor count
CCOC(=O)c1cc(=O)n(Cc2ccccc2C)c2ccccc12,-1.1,-1.3,-1.4,61.0*,-0.4,-0.3,97.9,94.2
CN(CC1CCCO1)S(=O)(=O)c1ccc(C(=O)Nc2nnc(-c3ccccc3)o2)cc1 (stereo unspecified),3.5,-4.5,3.9,92.7,0.2,-0.2,104.8,122.5
CC(C(=O)O)N1C(=O)/C(=C/C=C/c2ccco2)SC1=S (stereo unspecified),11.4,-6.1,0.1,103.5,0.9,0.1,x,x
COc1ccccc1C1CCN(C(=O)c2ccc(Cl)cc2)CC1,2.6,5.3,2.2,36.6*,-0.7,0.2,96.1,101.3
O=C1CCC(=O)c2ccc3c4c(ccc1c24)CC3,x,1.4,x,x,0.1,x,x,x
O=C1/C(=C/c2cccnc2)CCC/C1=C\c1cccnc1,7.5,x,5.5,64.6*,x,0.0,103.8,87.2
OCCC1CN(Cc2ccon2)CCN1Cc1ccccc1 (stereo unspecified),-0.2,3.9,0.8,107.3,0.2,0.0,x,x
COc1c(S(=O)(=O)N2CCN(C)CC2)ccc(Cl)c1Cl,-4.4,5.2,-2.1,100.7,-1.0,0.0,x,x
O=C(COc1ccc(Cl)cc1Cl)OCn1nnc2ccccc2c1=O,5.3,4.0,-4.6,97.3,-1.4,0.0,x,x
C(=C\c1ccccc1)/CN1CCN(C(c2ccccc2)c2nnnn2-c2ccc3c(c2)OCCO3)CC1 (stereo unspecified),x,x,x,x,0.2,x,x,x
O=C(Nc1ccc2c(c1)CN(Cc1ccc(CO)o1)CC2)c1ccc(C(F)(F)F)cc1,2.3,5.5,-2.5,109.2,-0.1,0.1,x,x
CCSc1nnc([C@H](Cc2ccccc2)NC(=O)OC(C)(C)C)o1,7.3,2.0,-5.7,96.2,-0.5,0.0,x,x
O=Cc1c(C(=O)O)n(CC(=O)O)c2ccccc12,1.1,6.7,6.3,84.7,0.0,0.0,x,x
CC1(Cc2ccccc2C#N)C(=O)Nc2ccc(-c3ccccc3)cc21 (stereo unspecified),x,x,x,x,0.8,x,x,x
COc1ccc(S(=O)(=O)N2CCCC2)cc1C(=O)O,-4.9,-5.3,1.6,89.5,-1.5,0.0,88.2,98.5
O=C(Nc1cccc(C(F)(F)F)c1)Nn1cnnc1,6.0,0.3,x,98.6,-0.1,0.1,x,x
CC(=O)Nc1cc2c(cc1NC(=O)Cn1nc(-c3ccccc3F)ccc1=O)OCCO2,-0.7,3.1,5.7,61.6*,0.4,0.0,99.5,109.7
COC(=O)c1ccc(C(=O)NC2CCCc3c2cnn3-c2cc(F)cc(F)c2)nc1 (stereo unspecified),x,-0.1,1.8,101.3,-0.3,0.2,x,x
Cc1ccc(C(=O)N(Cc2nc(-c3ccc(C)cc3)no2)C(C)C)cc1,-1.6,-1.2,-2.2,108.5,-1.1,0.1,x,x
CC(C)c1nnc(NC(=O)CCC(=O)N2CCN(c3ccccc3F)CC2)s1,5.1,1.1,-0.1,104.3,-0.2,0.0,x,x
Cc1csc(Nc2ccccc2C(F)(F)F)n1,11.7,1.7,2.9,64.3*,0.0,-0.1,108.1,100.8
COCCNC(=O)C1(C)CCN(C(=O)c2cccnc2Oc2ccccc2)C1 (stereo unspecified),x,x,x,x,0.1,x,x,x
Cc1nc2cc(-c3ccccc3)[nH]n2c(=O)c1C,-15.4,-3.9,6.6,96.2,-0.2,0.0,94.1,93.3
CCn1c2ccc(CC(=O)O)cc2c2cc(CC(=O)O)ccc21,-0.6,3.5,9.1,105.4,-0.5,0.2,100.5,102.6
CCOC(=O)CSc1nnc(-c2cc(OC)c(OC)c(OC)c2)o1,2.3,0.6,5.4,99.5,3.0,0.1,94.0,98.3
SMILES,HDAC3 inhib,IDE act,IDE inh,CR mimetic SO,Tb MetRS inh,Efflux pump mplx,CR mimetic CP,DHE fluor count
CSc1ncc(Cl)c(C(=O)Nc2ccc(NC(C)=O)cc2)n1,-0.6,0.8,-14.6,94.4,-0.3,-0.1,x,x
CCOC(=O)c1cccc(S(=O)(=O)N2CCCC2)c1,6.3,-1.0,3.0,92.9,-0.1,0.0,107.4,90.6
Cc1ccc(Cl)cc1NC(=O)COC(=O)CCN1C(=O)C2CC=CCC2C1=O (stereo unspecified),1.2,-2.8,7.6,95.8,-0.1,0.3,x,x
O=c1cc(O)c2c(=O)n(C3CCCCC3)c3ccccc3c2o1,2.6,1.2,-5.6,98.0,-0.4,-0.1,90.0,91.4
Cn1c(=O)c(C(=O)NNC(=O)c2ccccc2F)c(O)c2ccccc21,0.4,4.1,0.7,64.3*,0.2,0.1,90.7,89.0
COc1ccc(C2N(c3ccc4c(c3)OCCO4)C(=O)C2(F)F)cc1OC (stereo unspecified),-2.4,1.2,1.3,106.1,0.0,0.0,x,x
O=C(O)Cn1c2ccccc2c2ccccc21,8.6,2.5,-3.9,122.0,-0.6,-0.2,106.9,110.6
CCN(CC)CCn1c(NS(=O)(=O)c2ccc(C)cc2)nc2ccccc21,4.5,-1.7,7.3,104.9,-0.3,0.1,x,x
Cc1cccc(C)c1NC(=O)C1(C)CSCC(=O)N1CCCN1CCOCC1 (stereo unspecified),x,x,x,x,-0.9,x,x,x
COC(=O)CCNC(=O)c1nn(Cc2ccccc2)c(=O)c2ccccc12,-5.3,-3.1,4.0,99.5,-0.2,-0.2,x,x
O=C(N/C(=C\c1cccs1)C(=O)N1CCOCC1)c1cccs1,-10.3,4.6,1.1,99.8,-0.6,-0.1,x,x
COc1ccc(OCCCC(=O)Nc2nc(-c3ccccn3)cs2)cc1,3.4,1.9,-1.7,126.6,-0.3,-0.1,x,x
CN(CC1CCCO1)S(=O)(=O)c1ccc(C(=O)Nc2ccccc2F)cc1 (stereo unspecified),-2.5,3.6,0.6,89.1,-0.6,-0.1,x,x
COC(=O)C[C@@H]1C=C[C@H](NC(=O)Cc2ccccn2)[C@@H](CO)O1,x,x,x,x,-0.4,x,x,x
COc1ccc(CC(=O)Nc2cc(S(=O)(=O)N3CCOCC3)ccc2N2CCCC2)c(OC)c1,x,3.8,x,x,-0.4,x,x,x
CCCCCOC(=O)CSc1nnc(-c2cc(OC)c(OC)c(OC)c2)o1,-1.4,1.5,-2.3,112.6,-0.5,0.0,124.1,108.9
Cn1c(=O)c2sccc2n2c(CCCC(=O)N3CCN(c4ccccn4)CC3)nnc12,-4.1,-3.9,1.9,97.4,-0.3,0.0,x,x
CCOc1cccc(/C=C/c2ccc3cccc(O)c3n2)c1OC,-8.1,3.0,-5.8,41.6*,-0.7,0.4,101.4,94.5
CCOc1cccc(/C=C/c2ccc3cccc(O)c3n2)c1O,3.2,-1.7,-2.1,120.7,1.2,0.1,x,x
